Results: ChEMBL document CHEMBL3632620, “Synthesis, characterization, crystal structure determination and biological screening of novel N-1 and C5 alkyl substituted scaffolds of pyrimidine” (2015)
In brackets after ≈: the same amount, converted by molar mass. Activity calls are given as the source filed them. The calls are words filed in the database; no cut-off is given here.

Columns and labels:
[1] = test system: Salmonella enterica subsp. enterica serovar Abony; experiment: Antibacterial activity against Salmonella abony NCTC 6017 assessed as growth inhibition at 25 to 100 ug/ml at 12 hrs by agar well diffusion method; type: functional, organism-based
Escherichia coli [2] = experiment: Antibacterial activity against Escherichia coli ATCC 8739 assessed as growth inhibition at 25 ug/ml after 8 to 24 hrs by agar well diffusion method; type: functional; settings: read-out: DIZ
Method in brief: (§1)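 Agar well diffusion on nutrient agar (peptone, yeast extract, NaCl, 2% agar, pH 7). Suspensions were set to 0.5 McFarland in sterile water, final inoculum 5x10^7 CFU/mL. Plates were swabbed and left 15 min, then ~4 mm wells received 100 µL compound in DMSO, with DMSO as control. Plates stood 2 h at room temperature, then 24 h at 37 °C. Inhibition zone diameter was measured.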

Escherichia coli [3] = experiment: Antibacterial activity against Escherichia coli ATCC 8739 after 24 to 48 hrs; type: functional
Method in brief: (§2)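 Broth MIC in nutrient broth, pH 7.0. Inoculum came from a 16 h culture set to 0.5 McFarland, then diluted 10-fold to 1.2x10^7 CFU/mL. Compounds went from a 4 mg/mL DMSO stock to final 250 to 0.03 µg/mL. Controls were inoculum without compound and compound without inoculum. Incubation was 24-48 h at 37 °C. Then 5 µL was spotted onto agar for 24 h at 37 °C. MIC is the lowest concentration with no visible growth.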

[4] = test system: Staphylococcus epidermidis; experiment: Antibacterial activity against Staphylococcus epidermidis ATCC 12228 after 24 to 48 hrs; type: functional; method in brief: as §2
Staphylococcus aureus [5] = experiment: Antibacterial activity against Staphylococcus aureus ATCC 6538P assessed as growth inhibition at 25 to 100 ug/ml at 12 hrs by agar well diffusion method; type: functional, organism-based
Staphylococcus aureus [6] = experiment: Antibacterial activity against Staphylococcus aureus ATCC 6538P assessed as growth inhibition at 100 ug/ml after 8 to 24 hrs by agar well diffusion method; type: functional; settings: read-out: DIZ; method in brief: as §1
Escherichia coli [7] = experiment: Antibacterial activity against Escherichia coli ATCC 8739 assessed as growth inhibition at 100 ug/ml after 8 to 24 hrs by agar well diffusion method; type: functional; settings: read-out: DIZ; method in brief: as §1
[8] = test system: Salmonella enterica subsp. enterica serovar Abony; experiment: Antibacterial activity against Salmonella abony NCTC 6017 assessed as growth inhibition at 25 ug/ml after 8 to 24 hrs by agar well diffusion method; type: functional; settings: read-out: DIZ; method in brief: as §1
Escherichia coli [9] = experiment: Antibacterial activity against Escherichia coli ATCC 8739 assessed as growth inhibition at 25 to 100 ug/ml at 12 hrs by agar well diffusion method; type: functional, organism-based
[10] = test system: Salmonella enterica subsp. enterica serovar Abony; experiment: Antibacterial activity against Salmonella abony NCTC 6017 after 24 to 48 hrs; type: functional; method in brief: as §2
Staphylococcus aureus [11] = experiment: Antibacterial activity against Staphylococcus aureus ATCC 6538P assessed as growth inhibition at 25 ug/ml after 8 to 24 hrs by agar well diffusion method; type: functional; settings: read-out: DIZ; method in brief: as §1
Staphylococcus aureus [12] = experiment: Antibacterial activity against Staphylococcus aureus ATCC 6538P after 24 to 48 hrs; type: functional; method in brief: as §2
[13] = test system: Staphylococcus epidermidis; experiment: Antibacterial activity against Staphylococcus epidermidis ATCC 12228 assessed as growth inhibition at 25 to 100 ug/ml at 12 hrs by agar well diffusion method; type: functional, organism-based
[14] = test system: Staphylococcus epidermidis; experiment: Antibacterial activity against Staphylococcus epidermidis ATCC 12228 assessed as growth inhibition at 25 ug/ml after 8 to 24 hrs by agar well diffusion method; type: functional; method in brief: as §1
[15] = test system: Staphylococcus epidermidis; experiment: Antibacterial activity against Staphylococcus epidermidis ATCC 12228 assessed as growth inhibition at 100 ug/ml after 8 to 24 hrs by agar well diffusion method; type: functional; settings: for zone of inhibition at 100 µg/mL: read-out: DIZ; method in brief: as §1
[16] = test system: Salmonella enterica subsp. enterica serovar Abony; experiment: Antibacterial activity against Salmonella abony NCTC 6017 assessed as growth inhibition at 100 ug/ml after 8 to 24 hrs by agar well diffusion method; type: functional; settings: read-out: DIZ; method in brief: as §1

Row | SMILES | MIC (Escherichia coli [3]) | MIC [4] | MIC [10] | MIC (Staphylococcus aureus [12]) | Activity [1] | zone of inhibition at 25 µg/mL (Escherichia coli [2]) | Activity (Staphylococcus aureus [5]) | zone of inhibition at 100 µg/mL (Staphylococcus aureus [6]) | zone of inhibition at 100 µg/mL (Escherichia coli [7]) | zone of inhibition at 25 µg/mL [8] | Activity (Escherichia coli [9]) | zone of inhibition at 25 µg/mL (Staphylococcus aureus [11]) | Activity [13] | diameter of the inhibition zone (DIZ) [14] | diameter of the inhibition zone (DIZ) [15] | zone of inhibition at 100 µg/mL [16] | zone of inhibition at 100 µg/mL [15] | zone of inhibition at 25 µg/mL ([14]; read-out: DIZ)
1 | CCOC(=O)C1(C)C(C)NC(=O)N(C)C1c1ccc(N(C)C)cc1 (stereo not drawn) | 68 µg/mL (≈ 204 µM) | > 250 µg/mL | 16 µg/mL (≈ 48 µM) | 32 µg/mL (≈ 96 µM) | inactive | 10 mm | inactive | 16 mm | 14 mm | 10 mm | inactive | 12 mm | inactive | inactive | inactive | 22 mm |  | 
2 | CCOC(=O)C1(C)C(C)NC(=O)N(C)C1c1ccccc1[N+](=O)[O-] (stereo not drawn) | 32 µg/mL (≈ 95.4 µM) | > 250 µg/mL | 16 µg/mL (≈ 47.7 µM) | 8 µg/mL (≈ 23.9 µM) | inactive | 13 mm | inactive | 28 mm | 18 mm | 15 mm | inactive | 14 mm | inactive | inactive | inactive | 24 mm |  | 
3 | CCOC(=O)C1(C)C(C)NC(=O)N(C)C1c1ccc(O)cc1 (stereo not drawn) | 125 µg/mL (≈ 408 µM) | > 250 µg/mL | 68 µg/mL (≈ 222 µM) | 68 µg/mL (≈ 222 µM) | inactive | 8 mm | inactive | 12 mm | 10 mm | 11 mm | inactive | 10 mm | inactive | inactive | inactive | 14 mm |  | 
4 | CCOC(=O)C1(C)C(C)NC(=O)N(C)C1c1ccccc1 (stereo not drawn) | 68 µg/mL (≈ 234 µM) | 68 µg/mL (≈ 234 µM) | 125 µg/mL (≈ 430 µM) | 125 µg/mL (≈ 430 µM) | inactive | 12 mm | inactive | 10 mm | 13 mm | 9 mm | inactive | 10 mm | inactive | inactive |  | 10 mm | 14 mm | 
5 | O=C(N[C@H](CO)[C@H](O)c1ccc([N+](=O)[O-])cc1)C(Cl)Cl [CHLORAMPHENICOL] |  | 4 µg/mL (≈ 12.4 µM) | 4 µg/mL (≈ 12.4 µM) | 8 µg/mL (≈ 24.8 µM) |  | 20 mm |  | 28 mm | 24 mm | 19 mm |  | 20 mm |  |  |  | 32 mm | 35 mm | 14 mm
6 | CCOC(=O)C1(C)C(C)NC(=O)N(C)C1c1ccc(OC)cc1 (stereo not drawn) | 68 µg/mL (≈ 212 µM) | > 250 µg/mL | 68 µg/mL (≈ 212 µM) | 68 µg/mL (≈ 212 µM) | inactive | 13 mm | inactive | 12 mm | 14 mm | 10 mm | inactive | 10 mm | inactive | inactive | inactive | 13 mm |  | 
7 | CN[C@@H]1[C@H](O[C@H]2[C@H](O[C@H]3[C@H](O)[C@@H](O)[C@H](N=C(N)N)[C@@H](O)[C@@H]3N=C(N)N)O[C@@H](C)[C@]2(O)C=O)O[C@@H](CO)[C@H](O)[C@H]1O [STREPTOMYCIN] | 32 µg/mL (≈ 55 µM) | > 250 µg/mL | 32 µg/mL (≈ 55 µM) | 32 µg/mL (≈ 55 µM) |  | 14 mm |  | 16 mm | 16 mm | 25 mm |  | 12 mm |  | inactive | inactive | 18 mm |  | 

Continued, in another order:

Row | MIC (Escherichia coli [3]) | MIC [4] | MIC [10] | MIC (Staphylococcus aureus [12]) | SMILES | Activity [1] | zone of inhibition at 25 µg/mL (Escherichia coli [2]) | Activity (Staphylococcus aureus [5]) | zone of inhibition at 100 µg/mL (Staphylococcus aureus [6]) | zone of inhibition at 100 µg/mL (Escherichia coli [7]) | zone of inhibition at 25 µg/mL [8] | Activity (Escherichia coli [9]) | zone of inhibition at 25 µg/mL (Staphylococcus aureus [11]) | Activity [13] | diameter of the inhibition zone (DIZ) [14] | diameter of the inhibition zone (DIZ) [15] | zone of inhibition at 100 µg/mL [16] | zone of inhibition at 100 µg/mL [15] | zone of inhibition at 25 µg/mL ([14]; read-out: DIZ)
8 | 32 µg/mL (≈ 99.2 µM) | > 250 µg/mL | 32 µg/mL (≈ 99.2 µM) | 32 µg/mL (≈ 99.2 µM) | CCOC(=O)C1(C)C(C)NC(=S)N(C)C1c1ccc(O)cc1 (stereo not drawn) | inactive | 17 mm | inactive | 15 mm | 20 mm | 16 mm | inactive | 13 mm | inactive | inactive | inactive | 20 mm |  | 
9 | 16 µg/mL (≈ 46.9 µM) | > 250 µg/mL | 8 µg/mL (≈ 23.5 µM) | 16 µg/mL (≈ 46.9 µM) | CCOC(=O)C1(C)C(C)NC(=S)N(C)C1c1ccc(Cl)cc1 (stereo not drawn) | inactive | 20 mm | inactive | 23 mm | 20 mm | 18 mm | inactive | 18 mm | inactive | inactive | inactive | 28 mm |  | 
10 | 32 µg/mL (≈ 98.5 µM) | 68 µg/mL (≈ 209 µM) | 125 µg/mL (≈ 385 µM) | 68 µg/mL (≈ 209 µM) | CCOC(=O)C1(C)C(C)NC(=O)N(C)C1c1ccc(Cl)cc1 (stereo not drawn) | inactive | 10 mm | inactive | 16 mm | 14 mm | 9 mm | inactive | 12 mm | inactive | inactive |  | 10 mm | 13 mm | 
11 | 16 µg/mL (≈ 47.6 µM) | > 250 µg/mL | 32 µg/mL (≈ 95.1 µM) | 32 µg/mL (≈ 95.1 µM) | CCOC(=O)C1(C)C(C)NC(=S)N(C)C1c1ccc(OC)cc1 (stereo not drawn) | inactive | 15 mm | inactive | 16 mm | 22 mm | 16 mm | inactive | 12 mm | inactive | inactive | inactive | 15 mm |  | 
12 | 16 µg/mL (≈ 52.2 µM) | > 250 µg/mL | 32 µg/mL (≈ 104 µM) | 68 µg/mL (≈ 222 µM) | CCOC(=O)C1(C)C(C)NC(=S)N(C)C1c1ccccc1 (stereo not drawn) | inactive | 14 mm | inactive | 13 mm | 21 mm | 16 mm | inactive | 10 mm | inactive | inactive | inactive | 18 mm |  | 
